The values below come from ChEMBL document CHEMBL1138528, “Discovery of tetrasubstituted imidazolines as potent and selective neuropeptide Y Y5 receptor antagonists: reduced human ether-a-go-go related gene potassium channel binding affinity and potent antiobesity effect” (J Med Chem, 2009).

Some results are limits rather than exact numbers.

Data set [1] is described as follows: Octanol-water distribution coefficient, log D at pH 7.4. The data set is classed as physicochemical.
The target in data set [2] is T1, Neuropeptide Y receptor type 5 (Homo sapiens, UniProt Q15761).
T1 sequence (Q15761 whole entry): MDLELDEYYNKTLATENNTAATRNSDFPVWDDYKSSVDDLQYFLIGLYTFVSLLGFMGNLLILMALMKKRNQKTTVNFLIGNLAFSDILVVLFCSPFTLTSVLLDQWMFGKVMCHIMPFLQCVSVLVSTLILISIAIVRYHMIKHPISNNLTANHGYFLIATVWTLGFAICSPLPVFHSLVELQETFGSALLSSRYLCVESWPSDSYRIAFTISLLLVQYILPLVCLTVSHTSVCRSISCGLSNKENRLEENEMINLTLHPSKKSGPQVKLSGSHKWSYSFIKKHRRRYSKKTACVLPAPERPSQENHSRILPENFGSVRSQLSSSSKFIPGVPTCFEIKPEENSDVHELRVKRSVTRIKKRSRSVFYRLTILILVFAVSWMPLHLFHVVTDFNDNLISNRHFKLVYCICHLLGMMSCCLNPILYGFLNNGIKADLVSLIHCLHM
Nature of the data set: Displacement of [125I]PYY from human recombinant neuropeptide Y5 receptor expressed in mouse LMtk- cells. The data set is classed as cell-based. For orientation: Displacement assays read how much labelled ligand stays bound in the presence of the test substance.

Data set [3] in a line: Metabolic stability in rat hepatocytes assessed as hepatic clearance by serum incubation method. The data set is classed as ADME, cell-based, Liver, Hepatocyte.
Data set [4] deals with Voltage-gated inwardly rectifying potassium channel KCNH2 (Homo sapiens, UniProt Q12809).
For the next data set, the system named is Brain. Nature of the data set: Drug level in Sprague-Dawley rat brain at 10 mg/kg, po after 2 hrs. The data set is classed as ADME, organism-based. Details: dose 10 mg/kg, route oral. The following applies: in vivo. The essentials:
(§1)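 Male SD rats (7-10 weeks, 200-400 g) dosed orally at 10 mg/kg in 0.5% methylcellulose; at 2 h aortic blood taken under isoflurane. Plasma, brain homogenate (sonicated in water) and CSF deproteinized with 3-fold ethanol plus internal standard, -20 °C 20 min, centrifuged; LC/MS/MS with relative calibration curve. Mean, n = 2-3.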

Data set [5] is described as follows: Ratio of drug level from cerebrospinal fluid to brain in Sprague-Dawley rat at 10 mg/kg, po after 2 hrs. Details: dose 10 mg/kg, route oral. The data set is classed as ADME, organism-based, CSF/Brain. The following applies: in vivo.
Data set [6] in a line: Drug level in Sprague-Dawley rat cerebrospinal fluid at 10 mg/kg, po after 2 hrs. The data set is classed as ADME, organism-based. Details: dose 10 mg/kg, route oral. As to conditions: Sprague-Dawley, cerebrospinal fluid, read-out: Drug uptake. In outline: as §1
The nature of data set [7]: Plasma concentration in Sprague-Dawley rat at 10 mg/kg, po after 2 hrs. The data set is classed as ADME, organism-based. Details: dose 10 mg/kg, route oral. In outline: as §1
The nature of data set [8]: Ratio of drug level from brain to plasma in Sprague-Dawley rat at 10 mg/kg, po after 2 hrs. The data set is classed as ADME, organism-based. Details: dose 10 mg/kg, route oral. In outline:
as §1
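For IC50 in this document: radioligand displacement binding to human ERG expressed in HEK293 cells, using a [35S]-labelled spiro-benzopyran-piperidine methanesulfonamide as the displaced ligand.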

Voltage-gated inwardly rectifying potassium channel KCNH2, sequence (Q12809 whole entry): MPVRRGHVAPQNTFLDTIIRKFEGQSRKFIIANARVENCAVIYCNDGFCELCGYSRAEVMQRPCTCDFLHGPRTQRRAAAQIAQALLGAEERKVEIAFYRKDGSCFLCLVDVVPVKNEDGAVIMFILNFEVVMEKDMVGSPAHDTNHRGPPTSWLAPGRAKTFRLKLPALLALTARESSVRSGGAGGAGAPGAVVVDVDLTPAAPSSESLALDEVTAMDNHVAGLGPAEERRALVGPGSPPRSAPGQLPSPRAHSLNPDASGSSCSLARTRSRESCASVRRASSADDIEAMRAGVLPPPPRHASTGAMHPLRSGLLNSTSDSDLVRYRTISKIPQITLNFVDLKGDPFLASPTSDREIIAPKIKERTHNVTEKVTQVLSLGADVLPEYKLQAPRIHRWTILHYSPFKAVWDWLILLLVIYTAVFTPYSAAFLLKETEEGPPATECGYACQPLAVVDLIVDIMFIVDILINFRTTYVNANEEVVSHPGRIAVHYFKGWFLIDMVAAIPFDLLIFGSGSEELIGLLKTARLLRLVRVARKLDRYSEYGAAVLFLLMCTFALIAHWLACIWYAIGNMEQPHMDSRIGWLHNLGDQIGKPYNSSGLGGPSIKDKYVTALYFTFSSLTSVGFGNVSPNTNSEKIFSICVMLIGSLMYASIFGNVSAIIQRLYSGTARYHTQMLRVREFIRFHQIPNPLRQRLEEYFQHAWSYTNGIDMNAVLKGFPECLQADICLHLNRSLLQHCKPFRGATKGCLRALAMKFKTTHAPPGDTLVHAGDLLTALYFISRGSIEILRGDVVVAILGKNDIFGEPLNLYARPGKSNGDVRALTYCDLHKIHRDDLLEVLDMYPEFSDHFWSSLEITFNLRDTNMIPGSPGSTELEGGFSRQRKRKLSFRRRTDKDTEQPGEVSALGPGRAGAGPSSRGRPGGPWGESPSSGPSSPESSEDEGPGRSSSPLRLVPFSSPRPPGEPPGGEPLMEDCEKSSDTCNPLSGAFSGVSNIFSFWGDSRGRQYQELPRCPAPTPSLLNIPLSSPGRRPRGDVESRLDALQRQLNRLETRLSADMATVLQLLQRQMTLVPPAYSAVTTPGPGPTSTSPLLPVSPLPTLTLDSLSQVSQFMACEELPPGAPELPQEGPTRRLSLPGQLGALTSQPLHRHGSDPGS

In data set [1], `C[C@@H]1NC(c2cccc(S(C)(=O)=O)c2)=N[C@@]1(c1ccc(F)cc1)c1ccc(F)nc1` displayed a logD of 2.9. Besides, the Ki in [2] is 2.5 nM. The CLhep predicted in [3] was 6 mL/min/kg. Besides, the IC50 in data set [4] is above 10000 nM.

`C[C@@H]1NC(c2cnccn2)=NC1(c1ccc(F)cc1)c1ccc(F)cc1` had a logD in data set [1] of 3.7. The inhibition constant Ki in data set [2] stood at 1.9 nM. For the same compound, the CLhep predicted in [3] is 57 mL/min/kg. In data set [4], this compound returned an IC50 above 10000 nM.

`C[C@@H]1NC(c2cc(Cl)ccn2)=N[C@@]1(c1ccc(F)cc1)c1ccc(F)nc1` showed a log distribution coefficient (logD) in data set [1] of 3.8. The Ki in data set [2] worked out at 1.8 nM. The CLhep predicted in data set [3] is 58 mL/min/kg.

As for `C[C@@H]1NC(c2cnsn2)=N[C@@]1(c1ccc(F)cc1)c1ccc(F)nc1`, in [1], the logD turned out to be 3.1. Moreover, the Ki in data set [2] is 2 nM. Also, the CLhep predicted in [3] was 58 mL/min/kg.

On to `C[C@H]1NC(c2cc(C#N)ccn2)=NC1(c1ccc(F)cc1)c1ccc(F)cc1`, for which, in [2], the Ki came out at 300 nM.

As to `N#Cc1cccc(C2=NC(c3ccc(F)cc3)(c3ccc(F)cc3)CN2)c1`, the Drug uptake with Brain was 8.1 nmol/g. In addition, the Ratio in data set [5] is 0.003.

Take `COc1ccnc(C2=N[C@@](c3ccc(F)cc3)(c3ccc(F)nc3)[C@H](C)N2)c1`: the logD in [1] came to 3.6. Also, in data set [2], the Ki was 2.5 nM. Besides, in [3], the CLhep predicted is 58 mL/min/kg.

For the compound `C[C@@H]1NC(c2nccs2)=N[C@@]1(c1ccc(F)cc1)c1ccc(F)nc1`, the logD in [1] came to 3. In [2], the Ki is 4.1 nM. This compound also came in with an IC50 in [4] above 10000 nM.

In data set [1], `C[C@@H]1NC(c2cnccn2)=N[C@@]1(c1ccc(F)cc1)c1ccc(F)nc1` gave a logD of 2.5. In addition, in [2], the Ki is 2.2 nM. In data set [3], the CLhep predicted is 42 mL/min/kg.

`C[C@@H]1NC(c2cccc(C#N)c2)=N[C@@]1(c1ccc(F)cc1)c1ccc(F)nc1` yielded a logD in data set [1] of 3.6. In addition, the concentration at 2 h in data set [6] was determined as 130 nM; in [7], 2600 nM. Further, the Ki in [2] was found to be 0.8 nM. In addition, the Drug uptake in the data set on Brain is on record as 6.1 nmol/g. In data set [3], the CLhep predicted was 9 mL/min/kg. Also, the Kp at 2 h in data set [8] turned out to be 2.3.

`CC[C@@H]1NC(c2cc(C#N)ccn2)=NC1(c1ccc(F)cc1)c1ccc(F)cc1`: the Ki in [2] was 2.6 nM. Also, it took 490 nM to reach half-maximal inhibition in [4] (IC50).

`C[C@@H]1NC(c2cc(C(N)=O)ccn2)=N[C@@]1(c1ccc(F)cc1)c1ccc(F)nc1`: in [1], the logD stood at 2.4. Moreover, the Ki in data set [2] was found to be 5.1 nM. For the same compound, the CLhep predicted in data set [3] is 7 mL/min/kg.

As for `COc1ccc([C@]2(c3ccc(F)cc3)N=C(c3cc(C#N)ccn3)N[C@H]2C)cn1`, the logD in data set [1] worked out at 3.5. Besides, in data set [2], the inhibition constant Ki worked out at 1.1 nM. Also, the CLhep predicted in data set [3] was 44 mL/min/kg.

For the compound `C[C@@H]1NC(c2cc(C#N)ccn2)=NC1(c1ccc(F)nc1)c1ccc(F)nc1`, in data set [1], the logD was found to be 2.2. In data set [2], the Ki turned out to be 3.1 nM. The CLhep predicted in data set [3] is 52 mL/min/kg. This compound registered an IC50 in [4] above 10000 nM.

The compound `N#Cc1ccnc(C2=NC(c3ccc(F)cc3)(c3ccc(F)cc3)CN2)c1` displayed a logD in data set [1] of 4. Besides, the Ki in data set [2] was 2 nM. Also, the Drug uptake in the data set on Brain worked out at 6.4 nmol/g. Besides, the CLhep predicted in [3] is 12 mL/min/kg. For the same compound, the IC50 in [4] is 101 nM. Moreover, the Ratio in data set [5] was 0.004.

In [1], `C[C@@H]1NC(c2nccc(C#N)n2)=N[C@@]1(c1ccc(F)cc1)c1ccc(F)nc1` came in with a logD of 2.2. The inhibitory constant (Ki) in data set [2] stood at 3.6 nM. In addition, the CLhep predicted in [3] is 30 mL/min/kg.

The compound `C[C@@H]1NC(c2cc(C#N)ccn2)=NC1(c1ccc(F)cc1)c1ccc(F)cc1` came in with a logD in [1] of 4.1. In addition, in [2], the Ki is 1 nM. Further, in [3], the CLhep predicted is 28 mL/min/kg.

As for `C[C@@H]1NC(c2cccc(C#N)n2)=N[C@@]1(c1ccc(F)cc1)c1ccc(F)nc1`, the logD in [1] amounted to 3.3. Also, the Ki in data set [2] worked out at 5.9 nM. Besides, the CLhep predicted in data set [3] was 13 mL/min/kg. In [4], half-maximal inhibition (IC50) required 6930 nM.

With `C[C@@H]1NC(c2cncc(C#N)c2)=N[C@@]1(c1ccc(F)cc1)c1ccc(F)nc1`, the logD in data set [1] stood at 2.9. Also, the results for the concentration at 2 h in data set [6] and in data set [7] were 460 nM and 4400 nM, respectively. Also, in data set [2], the Ki stood at 3.2 nM. Also, in the data set on Brain, the Drug uptake is listed as 5.3 nmol/g. Further, the CLhep predicted in data set [3] is 12 mL/min/kg. The compound also gave a half-maximal inhibitory concentration (IC50) in data set [4] above 10000 nM. In data set [5], the Ratio came out at 0.087. Also, the Kp at 2 h in [8] came out at 1.2.

For `C[C@@H]1NC(c2cc(C#N)ccn2)=N[C@@]1(c1ccc(F)cc1)c1ccc(=O)[nH]c1`, the inhibition constant (Ki) in data set [2] was determined as 145 nM.

For `CCC[C@@H]1NC(c2cc(C#N)ccn2)=NC1(c1ccc(F)cc1)c1ccc(F)cc1`, the Ki in data set [2] was determined as 8.6 nM. Inhibition in [4] was half-maximal at 490 nM (IC50).

The compound `C[C@@H]1NC(c2ccnc(C#N)c2)=N[C@@]1(c1ccc(F)cc1)c1ccc(F)nc1` returned a logD in data set [1] of 3.2. For the same compound, the concentration at 2 h in data set [6] is 220 nM; in [7], 3700 nM. Moreover, in data set [2], the Ki was found to be 1 nM. The compound further had a Drug uptake with Brain of 3.2 nmol/g. Besides, the CLhep predicted in [3] is 13 mL/min/kg. The same compound yielded an IC50 in data set [4] above 10000 nM. Further, the Ratio in data set [5] amounted to 0.069. The Kp at 2 h in data set [8] turned out to be 0.9.

`C[C@@H]1NC(c2cccc(=O)[nH]2)=N[C@@]1(c1ccc(F)cc1)c1ccc(F)nc1`: the logD in data set [1] was found to be 2.4. The concentration at 2 h was 50 nM in data set [6] and 3700 nM in [7]. The Drug uptake in the data set with Brain was 0.36 nmol/g. Also, in data set [8], the Kp at 2 h amounted to 0.1.

The compound `C[C@@H]1NC(c2cc(C#N)ccn2)=N[C@]1(c1ccc(F)cc1)c1ccc(F)nc1` had a logD in data set [1] of 2.9. The CLhep predicted in data set [3] was 56 mL/min/kg.

As for `N#Cc1ccnc(C2=NC(c3ccc(F)cc3)(c3ccc(F)cc3)[C@H](CO)N2)c1`, the logD in data set [1] turned out to be 3.4. Besides, the values for the concentration at 2 h in data set [6] and in data set [7] were 57 nM and 1100 nM, respectively. In addition, the Ki in data set [2] amounted to 3 nM. This compound displayed a Drug uptake in the data set with Brain of 2.3 nmol/g. For the same compound, the CLhep predicted in data set [3] was 11 mL/min/kg. The compound also registered an IC50 in data set [4] of 6100 nM. In addition, the Ratio in data set [5] is 0.025. Moreover, the Kp at 2 h in [8] came out at 2.1.

In data set [1], `Fc1ccc(C2(c3ccc(F)cc3)CNC(c3cnccn3)=N2)cc1` showed a logD of 3.5. For the same compound, the Ki in [2] amounted to 4.3 nM. In addition, the Drug uptake with Brain was determined as 5.9 nmol/g. In addition, the CLhep predicted in [3] is 51 mL/min/kg. Also, in data set [4], half-maximal inhibition (IC50) required 3400 nM. Besides, the Ratio in data set [5] is reported as 0.011.

What is called logD is lipophilicity at a set pH, counting ionised and neutral species. In general, Ki refers to a dissociation constant, usually derived from enzyme kinetics or from competition with a known ligand. The term IC50 denotes the concentration that gives 50% inhibition. High values mean a need for much substance, low ones inhibition by little substance. What is called Kp is the ratio of the level in a tissue or fluid to that in plasma or blood.
